Sampled rows, rich in hits. Any-hit rate of the full collection: about 3.8%.
Kir21 inh = inhibitors of mouse Kir2.1 inward-rectifier potassium channel; B-score at 10 µM; HEK293-Kir2.1, FluxOR thallium flux fluorescence; stronger effect = lower value; AID 1672, 2009; hit rate 0.85% among 310,000; Inward rectifier potassium channel 2 (Mus musculus), P35561;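 active means fluorescence ratio B-score at or below minus 3 SD of library scores, with starting-brightness B-score within 2 SD, cut at about -4.2 in these data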;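 further: channel flux triggered by added potassium and thallium sulfate stimulus; B-score of peak minus minimum fluorescence over baseline after thallium stimulus; more negative B-score means stronger Kir2.1 block with less thallium influx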
KCNQ1 inh = inhibitors of human KCNQ1 channel, primary screen, cell-based, thallium flux, high-throughput. Potassium voltage-gated channel subfamily KQT member 1 (Homo sapiens), P51787. CHO-K1 KCNQ1, FluxOR thallium flux fluorescence; stronger effect = higher value. B-score at 10 µM. hit rate 1.3% among 310,000. AID 2642, 2010;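 active means compounds whose thallium flux B-score, printed positive for inhibition, exceeds three library SD while starting fluorescence stays within three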;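 further: channel opened by potassium depolarization with thallium stimulus after 20 min compound exposure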
KCNQ1 act = potentiators or activators of KCNQ1 channel, primary screen, cell-based, thallium flux, high-throughput; Potassium voltage-gated channel subfamily KQT member 1 (Homo sapiens), P51787; CHO-K1 KCNQ1, thallium flux FluxOR fluorescence; stronger effect = higher value; B-score at 10 µM; hit rate 0.35% among 310,000;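 active means fluorescence ratio B-score, a plate-corrected score, at least three library SD, with initial intensity B-score within 5 SD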
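Assay system: stable KCNQ1 CHO-K1 line; medium: assay buffer, equal DMSO in all wells; timing: 90 min dye loading and 20 min compound exposure, both at room temperature; technique: kinetic FluxOR thallium fluorescence, 10-s 1-Hz baseline, 110-s post-stimulus read; read-out basis: B score of baseline-normalized fluorescence ratio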
KCNK9 inh = KCNK9 potassium channel inhibitors, primary screen, HEK293 cells, thallium flux; hit rate 1.2% among 310,000; AID 488922, 2010; FluxOR thallium flux fluorescence; stronger effect = lower value; Potassium channel subfamily K member 9 (Homo sapiens), Q9NPC2; B-score at 10 µM;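 active means ratio B-score over 3 SD below the library mean, with starting fluorescence within 5 SD of its mean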;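 further: negative B-score means less thallium flux so channel inhibition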
KCNK3 inh = human KCNK3 channel inhibitors, primary screen, CHO cells, FluxOR thallium flux, B-score; FluxOR fluorescence; stronger effect = lower value; AID 602410, 2012; Potassium channel subfamily K member 3 (Homo sapiens), O14649; B-score at 10 µM; hit rate 0.84% among 340,000;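 active means B-score under library mean minus 4 SD, starting fluorescence ratio at most library mean plus 5 SD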;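 further: more negative B-score means stronger inhibition of thallium flux through KCNK3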
hERG protect = hERG rescue from dofetilide block, primary screen, cell-based, CHO-hERG, FluxOR thallium flux, dofetilide IC70; dofetilide IC70 present; activation (rescue from dofetilide block), less the hit threshold, % at 10 µM; AID 1511, 2009; hit rate 0.51% among 310,000;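 active means activation above the mean of controls blocked by dofetilide plus 5 SD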;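 further: thallium influx through hERG after potassium depolarization seen as dye fluorescence rise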
Target sequence (Q12809 whole entry, looked up): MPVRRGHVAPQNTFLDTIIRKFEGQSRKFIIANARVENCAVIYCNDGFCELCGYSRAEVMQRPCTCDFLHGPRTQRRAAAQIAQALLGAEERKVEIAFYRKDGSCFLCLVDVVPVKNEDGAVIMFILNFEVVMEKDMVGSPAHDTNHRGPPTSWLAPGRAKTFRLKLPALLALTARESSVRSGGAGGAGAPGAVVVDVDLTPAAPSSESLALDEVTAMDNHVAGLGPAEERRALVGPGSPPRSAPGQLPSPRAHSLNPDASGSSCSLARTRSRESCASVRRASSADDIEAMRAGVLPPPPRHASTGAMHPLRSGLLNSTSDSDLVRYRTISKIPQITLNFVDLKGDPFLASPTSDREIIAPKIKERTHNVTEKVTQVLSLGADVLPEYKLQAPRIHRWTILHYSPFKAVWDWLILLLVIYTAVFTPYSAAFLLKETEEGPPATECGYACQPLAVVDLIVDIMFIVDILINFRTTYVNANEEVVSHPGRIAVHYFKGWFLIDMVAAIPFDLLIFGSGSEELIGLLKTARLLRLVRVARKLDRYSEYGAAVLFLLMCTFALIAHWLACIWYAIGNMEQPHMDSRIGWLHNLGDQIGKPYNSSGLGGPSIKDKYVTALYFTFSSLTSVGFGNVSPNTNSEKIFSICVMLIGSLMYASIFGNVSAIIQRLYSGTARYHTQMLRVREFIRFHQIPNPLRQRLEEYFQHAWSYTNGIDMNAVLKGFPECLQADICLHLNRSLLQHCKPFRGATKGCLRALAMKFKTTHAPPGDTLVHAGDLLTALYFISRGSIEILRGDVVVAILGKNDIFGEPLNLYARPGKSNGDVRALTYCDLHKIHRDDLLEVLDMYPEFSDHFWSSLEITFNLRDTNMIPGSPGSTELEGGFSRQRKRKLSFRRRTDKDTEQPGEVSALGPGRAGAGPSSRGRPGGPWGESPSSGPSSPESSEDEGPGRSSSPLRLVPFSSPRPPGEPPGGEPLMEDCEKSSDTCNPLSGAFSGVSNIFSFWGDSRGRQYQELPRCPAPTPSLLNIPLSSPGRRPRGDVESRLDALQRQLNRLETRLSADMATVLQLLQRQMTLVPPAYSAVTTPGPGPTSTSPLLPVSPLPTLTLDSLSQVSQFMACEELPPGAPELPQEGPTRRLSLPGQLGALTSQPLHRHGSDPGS
KCNK9 inh conf = KCNK9 potassium channel inhibitors, confirmation, HEK293 cells, thallium flux, duplicate. inhibition, % at 10 µM. AID 492992, 2010. FluxOR thallium flux fluorescence. shares compounds with KCNK9 inh. hit rate 43% among 4,900;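 active means thallium signal inhibited by more than 5 SD of the compound-free buffer control wells, on both duplicate plates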;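 further: 0% = assay buffer control wells without compound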
Kir21 sel = mouse Kir2.1 channel inhibition, confirmation, selectivity assay for KCNK9 modulator project, cell-based, HEK293, thallium flux. shares compounds with KCNK9 inh. inhibition, % at 10 µM. Kir2.1 cells, FluxOR thallium flux fluorescence. hit rate 4% among 4,900;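 active means thallium signal drop more than 5 SD beyond the mean of the no-compound control wells, seen in both duplicate plates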;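 further: signal is fluorescence rise after thallium addition divided by baseline fluorescence; plate controls were assay buffer only for no effect and full block by chlorpromazine control for full effect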
HEK293 Tl ctr = thallium flux in non-induced HEK293 cells, confirmation, counter-screen for KCNK9 inhibitor project, cell-based, second counter screen, non-induced KCNK9-HEK293 | shares compounds with KCNK9 inh | hit rate 40% among 4,900 | inhibition, % at 10 µM | FluxOR thallium flux;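 active means thallium signal drop beyond 5 SD of the untreated control mean, on both duplicate plates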;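 further: plate controls were buffer only IC0 wells for no effect and SID17386958 at its maximal inhibitory level for full effect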
* hit, by the source's call; i = inactive; . = not tested or not shown.

SMILES | Kir21 inh | KCNQ1 inh | KCNQ1 act | KCNK9 inh | KCNK3 inh | hERG protect | KCNK9 inh conf | Kir21 sel | HEK293 Tl ctr
Cc1ccc(CN2CCN(/N=C/c3ccc(C)s3)CC2)c(C)c1 | -0.45 | i | i | i | i | -8 | i | i | i
CCNc1nc(NCC)n2c(SCC(=O)Nc3ccc(C)cc3Br)nnc2n1 | . | . | . | . | i | . | . | . | .
COc1ccc(C(=O)C2CCCN(Cc3cccc4c3OCO4)C2)cc1OC (stereo unspecified) | -0.02 | i | i | i | i | -2 | i | i | i
O=S(=O)(Nc1c(S(=O)(=O)c2ccccc2)c2nc3ccccc3nc2n1C1CCCCC1)c1ccccc1 | -5.1* | i | i | i | i | -17 | i | i | i
CCN(CC)c1nc(C(N)=O)cc(-c2ccccc2)n1 | -0.01 | i | i | -8.5* | i | -8 | i | i | i
Cc1sc2nc(SCc3ccc(C(=O)O)cc3)n(Cc3ccco3)c(=O)c2c1C | 1.8 | i | i | i | i | -16 | i | i | i
Cc1sc(NC(=O)/C=C/c2ccc(C(C)C)cc2)c(C#N)c1C | -1.1 | i | i | i | i | -5 | . | . | .
FC(F)(F)c1ccc(-c2nc(=S)[nH][nH]2)cc1 | 0.37 | i | i | i | i | -20 | i | i | i
CCOC(=O)c1ccc(-n2c(C)nc3c(cnn3-c3ccccc3Cl)c2=O)cc1 | 1.2 | i | i | i | i | -17 | i | i | i
c1ccc(COC2CCCN(Cc3nc(Cc4ccccc4)no3)C2)cc1 (stereo unspecified) | -1.1 | i | i | i | i | -9 | i | i | i
C=CCC(=O)N(CC)CC1CCCN(CCc2cccc(F)c2)C1 (stereo unspecified) | 0.16 | i | i | -9.1* | i | 0 | i | i | i
CC(=O)c1ccc2c(c1)N(CCCN1CCC(CCO)CC1)c1ccccc1S2 | . | . | . | . | i | . | . | . | .
COc1cccc(OC)c1CN1CCCC(C(=O)c2ccccc2SC)C1 (stereo unspecified) | -1.9 | i | i | i | i | -24 | i | i | i
Cc1ccc(NC(=O)c2cccs2)cc1NC(=O)c1ccccc1Cl | 0.54 | i | i | i | i | -4 | . | . | .
Cc1ccccc1CSc1ncnc2ccccc12 | 0.63 | i | i | i | i | -13 | . | . | .
Cc1ccc(CN2CCN(/N=C/C(Br)=C\c3ccccc3)CC2)cc1 | -0.37 | i | 16* | i | i | 2 | i | i | i
CCOC(=O)c1c(C)oc2ccc(OCC(N)=O)cc12 | -1.3 | i | i | i | i | -2 | . | . | .
CCn1c(COc2cccc(C)c2)nc2ccccc21 | -0.37 | i | i | i | i | -7 | . | . | .
Cc1ccc(NC(=O)c2ccc(C(=O)c3ccccc3)cc2)nc1 | 1.1 | i | i | i | i | -4 | . | . | .
O=C(c1ccccc1Br)N1N=C(c2ccccc2)CC1c1ccccc1F (stereo unspecified) | 1.7 | i | i | i | i | -1 | . | . | .

High-throughput results deposited in PubChem by Johns Hopkins Ion Channel Center.
